Results taken from ChEMBL document CHEMBL1275349 (J Med Chem, 2010).
Calls of active or inactive are those of the source. No cut-off for these calls is given here.

What was measured:
[1] = test system: Strongylocentrotus purpuratus; assay: Agonist activity at NAADP receptor in sea urchin egg homogenate assessed as desensitization of NAADP-induced Ca2+ release at => 1 nM treated for 9 mins before NAADP challenge by Fluo-3 staining based fluorimetric assay; format: functional, tissue-based
Method in brief: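 Strongylocentrotus purpuratus egg homogenate (1.25% v/v) diluted in intracellular medium: 250 mM potassium gluconate pH 7.2, 0.5 mM ATP, 4 mM […], creatinine kinase, 3 μM Fluo-3; 17 °C. Ca2+ release read as fluorescence (ex 490/em 535 nm); EC50 from plateau maximum vs concentration, mean of ≥3 determinations. For desensitization, 9 min pretreatment, then 1 μM NAADP challenge; mean±SEM, n = 3.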

[2] = test system: Strongylocentrotus purpuratus; assay: Binding affinity to NAADP receptor in sea urchin microsomes assessed as fold increase in IC50 for displacement of [32P]NAADP from receptor relative to NAADP; settings: Microsome
Method in brief: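 Competition binding in sea urchin egg homogenate: 0.2 nM [32P]NAADP plus seven competitor concentrations, incubated together 90 min at 4 °C, in triplicate. Filtered, washed, filter-bound radioactivity counted by liquid scintillation. IC50 from fitted curves over ≥3 experiments; fold value is relative to NAADP IC50.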

[3] = test system: Strongylocentrotus purpuratus; assay: Agonist activity at NAADP receptor in sea urchin egg homogenate assessed as fold increase in EC50 for induction of Ca2+ release relative to NAADP; format: functional, tissue-based
[4] = Displacement of [32P]NAADP from NAADP receptor in sea urchin microsomes after 90 mins by liquid scintillation counting; set-up: species or system Strongylocentrotus purpuratus, Microsome
Method in brief: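 Competition binding in sea urchin egg homogenate: 0.2 nM [32P]NAADP plus seven competitor concentrations, incubated together 90 min at 4 °C, in triplicate. Filtered, washed, filter-bound radioactivity counted by liquid scintillation.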

[5] = (§1) Agonist activity at NAADP receptor in sea urchin egg homogenate assessed as induction of Ca2+ release by Fluo-3 staining based fluorimetric assay; format: functional, Strongylocentrotus purpuratus
[6] = test system: Strongylocentrotus purpuratus; assay: as §1; format: functional
[7] = test system: Strongylocentrotus purpuratus; assay: Agonist activity at NAADP receptor in sea urchin egg homogenate assessed as induction of Ca2+ release at 2 nM by Fluo-3 staining based fluorimetric assay; format: functional, tissue-based

Row | SMILES | Activity [1] | fold change (FC) [2] | fold change (FC) [3] | IC50 [4] [µM] | EC50 [5] [µM] | Activity [6] | Activity [7]
1 | CCCCc1cc[n+]([C@H]2O[C@@H](COP(=O)(O)OP(=O)(O)OC[C@H]3O[C@@H](n4cnc5c(N)ncnc54)[C@H](OP(=O)(O)O)[C@@H]3O)[C@H](O)[C@@H]2O)cc1C(=O)[O-] | Active | 303 | > 50000 | 0.465 | > 1000 | – | –
2 | CCc1cc(C(=O)[O-])c[n+]([C@H]2O[C@@H](COP(=O)(O)OP(=O)(O)OC[C@H]3O[C@@H](n4cnc5c(N)ncnc54)[C@H](OP(=O)(O)O)[C@@H]3O)[C@H](O)[C@@H]2O)c1 | Active | 23 | 18 | 0.037 | 0.352 | – | –
3 | Nc1cc(C(=O)[O-])c[n+]([C@H]2O[C@@H](COP(=O)(O)OP(=O)(O)OC[C@H]3O[C@@H](n4cnc5c(N)ncnc54)[C@H](OP(=O)(O)O)[C@@H]3O)[C@H](O)[C@@H]2O)c1 | Active | 1.1 | 1.5 | 0.0017 | 0.0274 | Dose-dependent effect | Active
4 | Nc1cc[n+]([C@H]2O[C@@H](COP(=O)(O)OP(=O)(O)OC[C@H]3O[C@@H](n4cnc5c(N)ncnc54)[C@H](OP(=O)(O)O)[C@@H]3O)[C@H](O)[C@@H]2O)cc1C(=O)[O-] | Active | 88 | 235 | 0.141 | 4.41 | – | –
5 | Cc1cc(C(=O)[O-])c[n+]([C@H]2O[C@@H](COP(=O)(O)OP(=O)(O)OC[C@H]3O[C@@H](n4cnc5c(N)ncnc54)[C@H](OP(=O)(O)O)[C@@H]3O)[C@H](O)[C@@H]2O)c1 | Active | 1.2 | 2.3 | 0.0019 | 0.043 | Dose-dependent effect | Active
6 | Cc1cc[n+]([C@H]2O[C@@H](COP(=O)(O)OP(=O)(O)OC[C@H]3O[C@@H](n4cnc5c(N)ncnc54)[C@H](OP(=O)(O)O)[C@@H]3O)[C@H](O)[C@@H]2O)cc1C(=O)[O-] | Active | 93 | 2200 | 0.149 | 42.2 | Dose-dependent effect | –
7 | [N-]=[N+]=Nc1cc(C(=O)[O-])c[n+]([C@H]2O[C@@H](COP(=O)(O)OP(=O)(O)OC[C@H]3O[C@@H](n4cnc5c(N)ncnc54)[C@H](OP(=O)(O)O)[C@@H]3O)[C@H](O)[C@@H]2O)c1 | Active | 11 | 90 | 0.018 | 1.69 | – | –
8 | Nc1ncnc2c1ncn2[C@@H]1O[C@H](COP(=O)(O)OP(=O)(O)OC[C@@H]2O[C@H]([n+]3cc(C(=O)[O-])cc(C(=O)O)c3)[C@@H](O)[C@H]2O)[C@@H](O)[C@H]1OP(=O)(O)O | Active | > 60000 | > 50000 | > 100 | > 1000 | – | –
9 | Nc1ncnc2c1ncn2[C@@H]1O[C@H](COP(=O)(O)OP(=O)(O)OC[C@@H]2O[C@H]([n+]3cccc(C(=O)[O-])c3)[C@@H](O)[C@H]2O)[C@@H](O)[C@H]1OP(=O)(O)O | – | – | – | – | – | Dose-dependent effect | –
10 | Nc1ncnc2c1ncn2[C@@H]1O[C@H](COP(=O)(O)OP(=O)(O)OC[C@@H]2O[C@H]([n+]3ccc(-c4ccccc4)c(C(=O)[O-])c3)[C@@H](O)[C@H]2O)[C@@H](O)[C@H]1OP(=O)(O)O | Active | 540 | > 50000 | 0.859 | > 1000 | – | –
